Assay results from ChEMBL document CHEMBL1139842, “Effects of azaspiracid-1, a potent cytotoxic agent, on primary neuronal cultures. A structure-activity relationship study” (J Med Chem, 2007).
Calls of active or inactive are those of the source. No cut-off for these calls is given here.

Columns and labels:
[1] = tested on: cerebellar granule cells (mouse); test: Cytotoxicity against cerebellar granule neurons at 250 nM by MTT assay after 24 hrs
[2] = Increase in cytosolic calcium concentration in cerebellar granule cell in calcium free medium at 1 uM; type: functional, cell-based; conditions: Mus musculus
Summary of the method: (§1)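 Cultured mouse cerebellar granule cells co-loaded with Fura-2 AM (1 µM) and BCECF-AM (0.5 µM), 10 min at 37 °C, imaged by epifluorescence microscopy in a 37 °C open-bath chamber. Compound applied in calcium-free buffer (pH 7.4) before calcium was restored, or added directly in calcium-containing medium. [Ca2+]c calibrated by the Grynkiewicz method. Means ± SEM of 3-4 experiments in duplicate.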

[3] = tested on: cerebellar granule cells (mouse); test: Increase in cytosolic calcium concentration in cerebellar granule cells in presence of calcium at 1 uM
[4] = Increase in cytosolic calcium concentration in cerebellar granule cells in presence of calcium at 1 uM; type: functional; conditions: Mus musculus
Summary of the method: as §1

[5] = Decrease in intracellular pH in cerebellar granule cells in calcium free medium at 1 uM; type: functional
Summary of the method: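 Single-cell imaging at 37 °C in an open-bath chamber, drug buffers at pH 7.4. Compound added in calcium-free buffer, then calcium restored, or added in calcium-containing buffer. Read-out is the 490/440 excitation ratio at 530 nm emission from 25-30 cells per coverslip, converted to pH by nigericin in situ calibration (pH 6-9). Three to five independent experiments, each in duplicate.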

[6] = Effect on intracellular pH in presence of calcium in cerebellar granule cells at 1 uM; type: functional, cell-based; conditions: Mus musculus
Summary of the method: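 530-nm emission ratio at 490/440 excitation from 25-30 cells per coverslip, converted to pH by nigericin in situ calibration (pH 6-9). Tested in calcium-free medium then after calcium restoration, or in calcium-containing medium; drug buffer pH 7.4.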

COLO = test: Cytotoxicity against cerebellar granule neurons at 250 nM by MTT assay after 4 hrs; type: functional, Mus musculus
Summary of the method: (§2)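 Primary cerebellar granule cells from 7-day-old Swiss mice, cultured 8-11 days in KCl (25 mM) DMEM with 10% fetal calf serum and cytosine arabinoside. Exposed in culture medium to compound (0.5-250 nM range; fragments 250 nM) for 4, 8 or 24 h at 37 °C. Then MTT 500 µg/mL in Locke's buffer for 30 min, SDS lysis, formazan read at 590. IC50 given with 95% confidence intervals.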

[7] = Cytotoxicity against cerebellar granule neurons by MTT assay; conditions: mouse, cerebellar granule neurone
Summary of the method: (§3)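 Primary cerebellar granule cells from 7-day-old Swiss mouse cerebella, cultured 8-11 days in DMEM with 25 mM KCl and 10% fetal calf serum; cytosine arabinoside (20 µM) against glia. Compound added in culture medium for 4, 8 or 24 h (0.5-250 nM range; fragments 24 h at 250 nM). MTT (500 µg/mL, 30 min, Locke's buffer), SDS lysis, formazan absorbance at 590. Means ± SEM.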

[8] = Cytotoxicity assessed as effect on viability of cerebellar granule neurons at 100 nM by MTT assay after 4 hrs; set-up: species or system Cerebellar granule neurone; conditions: mouse, read-out: Activity
Summary of the method: as §3

[9] = Cytotoxicity against cerebellar granule neurons by MTT assay after 24 hrs; set-up: species or system Mus musculus, Cerebellar granule neurone
Summary of the method: as §2

[10] = Cytotoxicity against cerebellar granule neurons by MTT assay after 8 hrs; set-up: species or system Mus musculus, Cerebellar granule neurone
Summary of the method: as §2

[11] = Mus musculus, Cerebellar granule neurone
[12] = mouse, cerebellar granule neurone

SMILES	Activity [1] [%]	Activity [2]	Activity [3] [nM]	Activity [4]	Activity ([5]; Mus musculus)	Activity [6]	also measured
C=C(CO)[C@H]1O[C@@](O)([C@@H](O)[C@H]2C[C@@H]3O[C@]4(CC[C@@]5(CC=C[C@H](/C=C/CCC(=O)O)O5)O4)[C@@H](C)C[C@@H]3O2)[C@H](C)C[C@@H]1C	100.57	inactive	250				
C[C@H]1C[C@@H]2O[C@@H](CO)C[C@@H]2O[C@]12CC[C@@]1(CC=C[C@H](/C=C/CCC(=O)O)O1)O2	83.66		150				
C[C@@H]1C[C@H]2O[C@H](CO)C[C@H]2O[C@@]12CC[C@]1(CC=C[C@@H](/C=C/CCC(=O)O)O1)O2	100.32	inactive	100				
C=C(CO)[C@H]1O[C@@](O)([C@H](O)[C@@H]2C[C@H]3O[C@@]4(CC[C@]5(CC=C[C@@H](/C=C/CCC(=O)O)O5)O4)[C@H](C)C[C@H]3O2)[C@H](C)C[C@@H]1C	99.09		200				
COC(=O)[C@H](NC(=O)C[C@]12C[C@H](C)C[C@@H](O1)[C@@H]1O[C@@]3(C[C@@H]1O2)NC[C@@H](C)C[C@H]3C)c1ccccc1	99.4	inactive		inactive	inactive	inactive	
C[C@@H]1C[C@H]2O[C@H](CO)C[C@H]2O[C@]12CC[C@@]1(CC=C[C@H](/C=C/CCC(=O)O)O1)O2	102.59	inactive	130				
COC(=O)[C@@H](NC(=O)C[C@@]12C[C@@H](C)C[C@H](O1)[C@H]1O[C@]3(C[C@H]1O2)NC[C@H](C)C[C@@H]3C)c1ccccc1 (single isomer, unassigned)	90.49	inactive		inactive	inactive	inactive	
C=C(C[C@]12C[C@@H](C)C[C@H](O1)[C@H]1O[C@]3(C[C@H]1O2)NC[C@H](C)C[C@@H]3C)[C@H]1O[C@@](O)([C@H](O)[C@@H]2C[C@H]3O[C@@]4(CC[C@]5(CC=C[C@@H](/C=C/CCC(=O)O)O5)O4)[C@H](C)C[C@H]3O2)[C@H](C)C[C@@H]1C		inactive		Active		inactive	Activity (COLO): 40%; Activity [7]: Dose-dependent effect and tde; viability at 4 h, 0.1 µM [8]: 40%; Activity [5]: -0.15; IC50 [9, 11]: 0.00087 µM; Activity [9, 12]: 85%; IC50 [10, 11]: 0.032 µM; Activity [10, 12]: 90%
C[C@@H]1CN[C@@]2(C[C@@H]3O[C@@]4(CC(=O)O)C[C@H](C)C[C@@H](O4)[C@@H]3O2)[C@H](C)C1	84.95	inactive		inactive	inactive	inactive	
COC(=O)[C@@H](NC(=O)C[C@]12C[C@H](C)C[C@@H](O1)[C@@H]1O[C@@]3(C[C@@H]1O2)NC[C@@H](C)C[C@H]3C)c1ccccc1 (single isomer, unassigned)	90.02	inactive		inactive		inactive	
C[C@H]1C[C@H]2O[C@H](CO)C[C@H]2O[C@]12CC[C@@]1(CC=C[C@H](/C=C/CCC(=O)O)O1)O2	98.29		150				
C[C@H]1CN[C@]2(C[C@H]3O[C@]4(CC(=O)O)C[C@@H](C)C[C@H](O4)[C@H]3O2)[C@@H](C)C1 (single isomer, unassigned)	110.15	inactive		inactive	inactive	inactive	
COC(=O)[C@H](NC(=O)C[C@@]12C[C@@H](C)C[C@H](O1)[C@H]1O[C@]3(C[C@H]1O2)NC[C@H](C)C[C@@H]3C)c1ccccc1	99.25	inactive		inactive	inactive	inactive	
